Assay results gathered from unrelated publications.
Each line is one published result; the experiments were not run side by side.

Compound | system | conditions | Cmax
CC1(C)CC[C@]2(C(=O)O)CC[C@]3(C)C(=CC[C@@H]4[C@@]5(C)C[C@@H](O)[C@H](OC(=O)/C=C/c6ccc(O)cc6)C(C)(C)[C@@H]5CC[C@]43C)[C@@H]2C1 (relative stereo) | mouse, brain | intraperitoneal, 85 µmol/kg, single dose | 1.75 µM
CN1CCC[C@H](CN2c3ccccc3Sc3ccccc32)C1.Cl | mouse, plasma | intraperitoneal, 32 mg/kg, single dose | 1560 ng/mL
COc1ccc(C(O)COc2ccc(-c3csc(-c4ccc(OCC(O)c5ccc(OC)c(OC)c5)cc4)n3)cc2)cc1OC (stereo not drawn) | C57BL/6 mouse, plasma | oral, 10 mg/kg | 1760 ng/mL
CCN1CCN(Cc2cc(NC(=O)c3ccc(C)c(-c4ccc5nc(NC(=O)C6CC6)cn5n4)c3)cc(C(F)(F)F)c2)CC1 | Swiss mouse, plasma | intraperitoneal, 3 mg/kg | 340 ng/mL
COc1ccc2nccc(N3CCc4c(cc(Cn5ccnc5)cc4-c4cn(C)nc4C(F)(F)F)C3=O)c2c1 | male CD-1 mouse, plasma | oral, 50 mg/kg | 8940 ng/mL
Cc1c(C(=O)NN2CCCCC2)nc(-c2ccc(Cl)cc2Cl)n1-c1ccc(OS(=O)(=O)CCC(F)(F)F)cc1 | mouse, plasma | oral, 20 µmol/kg, single dose | 1.2 µM
CC(=O)O[C@H]1C(=O)[C@@]2(C)[C@H]([C@H](OC(=O)c3ccccc3)[C@]3(O)C[C@H](OC(=O)[C@H](O)[C@@H](NC(=O)c4ccccc4)c4ccccc4)C(C)=C1C3(C)C)[C@]1(OC(C)=O)CO[C@@H]1C[C@@H]2O | SCID mouse, tumour | intraperitoneal, 10 mg/kg, single dose, tumour-bearing | 3700 ng/g
CS(=O)(=O)CCNCc1ccc(-c2ccc3ncnc(Nc4ccc(OCc5cccc(F)c5)c(Cl)c4)c3c2)o1 | nude mouse, plasma | oral, 200 mg/kg, single dose | 16600 ng/mL
Cc1ccc(NC(=O)c2ccc(CN3CCN(C)CC3)cc2)cc1Nc1nccc(-c2cncc(-c3oncc3C)c2)n1 | male C57BL/6 mouse, brain | oral, 100 mg/kg/day | 98.1 ng/mL
CCc1ccc(Cc2cc([C@@H]3O[C@H](CO)[C@@H](O)[C@H](O)[C@H]3O)cc3c2CCC3)cc1 | male C57BL/6 mouse, plasma | oral, 3 mg/kg | 1830 ng/mL
COc1nc(-c2cc(C)c(N[C@@H](C)c3cc(F)cc(F)c3)nn2)ccc1-n1cnc(C)c1 | male CD-1 mouse, plasma | oral, 5 mg/kg, single dose | 1180 ng/mL
CCOc1ccc(Cc2cc([C@@H]3O[C@H](CO)[C@@H](O)[C@H](O)[C@H]3O)ccc2Cl)cc1 | male C57BL/6 mouse, plasma | oral, 1 mg/kg | 207 ng/mL
COc1ccc2c3c1O[C@H]1C[C@@H](OC(=O)c4ccccc4)C=C[C@@]31CCN(C)C2 | mouse, brain | intravenous, 3 mg/kg | 4810 ng/g
Cc1ncsc1-c1ccc(CNC(=O)[C@@H]2C[C@@H](O)CN2C(=O)[C@@H](NC(=O)CCCCCCCCCC(=O)N2CCN(CC[C@H](NC(=O)C3(N)CCN(c4ncnc5[nH]ccc45)CC3)c3ccc(Cl)cc3)CC2)C(C)(C)C)cc1 | mouse, plasma | intraperitoneal, 75 mg/kg, single dose | 10 µM
NC(=O)c1cccc(-c2c[nH]c3ncnc(N4CCOCC4)c23)c1 | female C57BL/6 mouse, plasma | intraperitoneal, 10 mg/kg | 11 µM
Cc1c2c(n(-c3ccc(F)cc3Cl)c1-c1ccc(OS(=O)(=O)CCC(F)(F)F)cc1)CCN(N1CCCCC1)C2=O | mouse, plasma | oral, 6 µmol/kg, single dose | 0.04 µM
CC(C)(O)c1cn(-c2ccc(-c3cc(F)c(CO)c(S(C)(=O)=O)c3)cc2)c(C(C)(C)c2cccc(F)c2Cl)n1 | male C57BL/6 mouse, serum | oral, 10 mg/kg | 1.9 µM
CNC(=O)c1ccccc1Nc1cc(Nc2ccc(N3CCOCC3)cc2OC)ncc1C(F)(F)F | BALB/c mouse, plasma | oral, 150 mg/kg | ~14 µM
CNCCN(C)c1cc(C#N)cc(CCc2cc(C)cc(N)n2)c1 | male BALB/c mouse, plasma | oral, 10 mg/kg | 50.8 ng/mL
COc1nc(-c2cc(C)c(N[C@@H](C)c3ccc(F)cc3)nn2)ccc1-n1cnc(C)c1 | male CD-1 mouse, plasma | oral, 5 mg/kg, single dose | 1530 ng/mL
O=C(CCCCCC(=O)NN=Cc1ccc(-c2ccccc2)cc1)NO | C57BL/6 mouse, brain | intraperitoneal, 25 mg/kg, single dose | 0.06 µM
CC(C)(C)c1ccc(O)c(CN(Cc2cc(C(C)(C)C)ccc2O)C2CCC(NC(N)=O)CC2)c1 (stereo not drawn) | male C57BL/6 mouse, plasma | intraperitoneal, 10 mg/kg, single dose | 2240 ng/mL
C=CC(=O)N1CC2CC(n3nc(-c4ccc(C(=O)Nc5ccccn5)cc4)c4c(N)ncnc43)CC2C1 (stereo not drawn) | SCID mouse, plasma | oral, 5 mg/kg | 429 ng/mL
CC(C)(O)c1cn(-c2ccc(-c3ccc(CO)c(S(C)(=O)=O)c3)cc2)c(Cc2ccccc2Cl)n1 | male C57BL/6 mouse, serum | oral, 10 mg/kg | 3.2 µM

Compound | system | conditions | Cmax
NS(=O)(=O)c1ccc(-c2cc(Nc3ccc(OC(F)(F)F)cc3)ncn2)cc1 | male BALB/c mouse, plasma | oral, 20 mg/kg | 2000 ng/mL
CCc1cc(OC)c2nccc(N3CCc4c(cc(Cn5ccnc5)cc4-c4cn(C)nc4C(F)(F)F)C3=O)c2c1 | male CD-1 mouse, plasma | oral, 150 mg/kg | 35200 ng/mL
Nc1nc(-c2ccccc2)nc2[nH]nc(Nc3ccc(C(F)(F)F)cc3)c12 | mouse, plasma | oral, 100 mg/kg | 1250 ng/mL
CN1C(=O)c2ccccc2[S@+]([O-])c2ccc(C(=O)NCCc3cccs3)cc21 | male C57BL/6 mouse, plasma | intraperitoneal, 30 mg/kg, single dose | 8280 ng/mL
CCc1cc(C(=O)NC)c2nccc(N3CCc4c(cc(Cn5ccnc5)cc4-c4cn(C)nc4C(F)(F)F)C3=O)c2c1 | male CD-1 mouse, plasma | oral, 150 mg/kg | 131000 ng/mL
CNC(=O)c1cc(Oc2ccc(NC(=O)Nc3ccc(Cl)c(C(F)(F)F)c3)c(F)c2)ccn1 | male mouse, plasma | oral, 10 mg/kg, single dose | 3300 ng/mL
Cc1cc(Nc2ccc(S(F)(F)(F)(F)F)cc2)n2ccnc2n1 | male Swiss mouse, plasma | oral, 100 mg/kg, single dose | 29 µM
Cc1noc([C@H](Cc2c[nH]cn2)NC(=O)CN(CCCc2ccccc2)CC(=O)O)n1 | male C57BL/6 mouse, plasma | intraperitoneal, 30 mg/kg | 5800 ng/mL
Cn1cnc2c(F)c(Nc3ccc(Br)cc3Cl)c(C(=O)NOCCO)cc21 | nude mouse, liver | oral, 10 mg/kg, single dose, tumour-bearing | 1440 ng/g
COc1nc(-c2cc(C)c(N[C@@H](C)c3c(F)cc(F)cc3F)nn2)ccc1-n1cnc(C)c1 | male CD-1 mouse, plasma | intravenous, 1 mg/kg, single dose | 858 ng/mL
CC=Cc1ccc(O)c(OC)c1 | mouse, brain | intranasal, 100 mg/kg | 4340 ng/g
CSc1cc(Oc2ccnc3[nH]c(=O)cnc23)ccc1NC(=O)Nc1cc(C(C)(C)C)nn1-c1ccccc1 | BALB/c mouse, plasma | intravenous, 2 mg/kg | 29.8 µM
Cc1nc(-c2cnc(NC(C)C)n(C)c2=O)ccc1Oc1ccnc(-c2cnn(C)c2)c1 | female mouse, plasma | oral, 15 mg/kg, single dose | 9360 ng/mL
COc1ccc([C@@]23Oc4cc(OC)cc(OC)c4[C@]2(O)[C@H](O)[C@H](C(=O)N(C)C)[C@H]3c2ccccc2)cc1 | mouse, plasma | intraperitoneal, 5 mg/kg | ~4 µM
O=S(=O)(c1ccc(-c2ccc3nccc(Nc4ccncn4)c3c2)cc1)N1CCOCC1 | female BALB/c mouse, plasma | intraperitoneal, 10 mg/kg | 4460 ng/mL
CNC(=O)[C@H](Cc1c[nH]cn1)NC(=O)CN(CCCc1ccccc1)CC(=O)OC | male C57BL/6 mouse, plasma | intraperitoneal, 30 mg/kg | 3800 ng/mL
CC(C)N1Cc2cc(C(F)(F)F)ncc2C2=CN=C(NCc3c(F)ccc4c3CCO4)N3C=NC(C1=O)C23 (stereo not drawn) | male CD-1 mouse, plasma | oral, 10 mg/kg | 5070 ng/mL
Cc1c2c(n(-c3ccc(Cl)cc3Cl)c1-c1ccc(OS(=O)(=O)CCC(F)(F)F)cc1)CCN(N1CCCCC1)C2=O | mouse, plasma | oral, 6 µmol/kg, single dose | 0.48 µM
Cc1ccc2cncc(N3CCc4c(cc(Cn5ccnc5)cc4-c4cn(C)nc4C(F)(F)F)C3=O)c2c1 | male CD-1 mouse, plasma | oral, 10 mg/kg | 2680 ng/mL
OC[C@H]1O[C@@H](c2ccc(Cl)c(Cc3ccc(O[C@H]4CCOC4)cc3)c2)[C@H](O)[C@@H](O)[C@@H]1O | CD-1 mouse, plasma | intravenous, 5 mg/kg | 4920 ng/mL
CN1CCN(C(=O)c2cc3c(Nc4ccc(OC(F)(F)F)cc4)ncnc3s2)CC1 | male BALB/c mouse, plasma | oral, 20 mg/kg | 1090 ng/mL
COc1cc2c(Nc3ccc(Cl)c(Cl)c3F)ncnc2cc1OC[C@@H]1C[C@@H]2CN(C)C[C@@H]2C1 | FVB mouse, brain | oral, 70 mg/kg, single dose | 7570 ng/g
COc1cc(OC)c2nccc(N3CCc4c(cc(Cn5ccnc5)cc4-c4cn(C)nc4C(F)(F)F)C3=O)c2c1 | male CD-1 mouse, plasma | oral, 50 mg/kg | 19700 ng/mL
CC[C@H](C)[C@@H]1NC(=O)[C@@](C)(NC(=O)[C@H](CCCNC(=N)N)NC(=O)[C@H](CC(C)C)NC(=O)[C@@H](NC(=O)[C@H](CCC(N)=O)NC(=O)[C@H](CC(C)C)NC(C)=O)[C@@H](C)O)CCCC=CCCC[C@@](C)(C(=O)N[C@@H](CC(C)C)C(=O)N[C@@H](Cc2ccc3ccccc3c2)C(N)=O)NC(=O)[C@H](CCCNC(=N)N)NC(=O)[C@H](CCC(N)=O)NC1=O | male BALB/c mouse, plasma | intravenous, 10 mg/kg | 86 µM
